{"source": "ChEMBL document CHEMBL1933037", "about": "“Fatty acyl-gramicidin S derivatives with both high antibiotic activity and low hemolytic activity” (Bioorg Med Chem Lett, 2012)", "key": {"Staphylococcus aureus": {"test_system": "Staphylococcus aureus", "experiment": "Antibacterial activity against Staphylococcus aureus NBRC 12732 after overnight incubation by microplate dilution method", "assay_type": "functional", "summary_of_the_method": "(§1)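 MIC read by microplate broth dilution with an inoculum of 10^6 organisms per ml of medium. Each peptide was tested 7–10 times.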"}, "Priestia megaterium": {"test_system": "Priestia megaterium", "experiment": "Antibacterial activity against Bacillus megaterium ATCC 19213 after overnight incubation by microplate dilution method", "assay_type": "functional", "summary_of_the_method": "as §1"}, "[1]": {"test_system": "Staphylococcus epidermidis", "experiment": "Antibacterial activity against Staphylococcus epidermidis NBRC 12933 after overnight incubation by microplate dilution method", "assay_type": "functional", "summary_of_the_method": "as §1"}, "Bacillus subtilis": {"test_system": "Bacillus subtilis", "experiment": "Antibacterial activity against Bacillus subtilis NBRC 3513 after overnight incubation by microplate dilution method", "assay_type": "functional", "summary_of_the_method": "as §1"}, "[2]": {"experiment": "Hemolytic activity against sheep RBC at 20 to 100 uM after 30 mins by spectrophotometry", "assay_type": "ADME, cell-based, Ovis aries", "conditions": "erythrocyte, 0.5 h", "summary_of_the_method": "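Sheep erythrocytes were exposed to a range of peptide concentrations to build hemolysis (%) dose–response curves. The experiment was run three times per peptide.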"}, "Pseudomonas aeruginosa": {"test_system": "Pseudomonas aeruginosa", "experiment": "Antibacterial activity against Pseudomonas aeruginosa NBRC 3080 after overnight incubation by microplate dilution method", "assay_type": "functional", "summary_of_the_method": "as §1"}, "Escherichia coli": {"test_system": "Escherichia coli", "experiment": "Antibacterial activity against Escherichia coli NBRC 12734 after overnight incubation by microplate dilution method", "assay_type": "functional", "summary_of_the_method": "as §1"}}, "note": "Peptide text beside a SMILES is read from it.", "data": [{"smiles": "CC(C)C[C@@H]1NC(=O)[C@H](CCCN)NC(=O)[C@H](C(C)C)NC(=O)[C@@H]2C[C@@H](N)CN2C(=O)[C@@H](Cc2ccccc2)NC(=O)[C@H](CC(C)C)NC(=O)[C@H](CCCN)NC(=O)[C@H](C(C)C)NC(=O)[C@@H]2CCCN2C(=O)[C@@H](Cc2ccccc2)NC1=O", "values": [{"measurement": "MIC", "setting": "Staphylococcus aureus", "value": 12.5, "unit": "µg/mL"}, {"measurement": "MIC", "setting": "Priestia megaterium", "value": 6.25, "unit": "µg/mL"}, {"measurement": "MIC", "setting": "[1]", "value": 6.25, "unit": "µg/mL"}, {"measurement": "MIC", "setting": "Bacillus subtilis", "value": 6.25, "unit": "µg/mL"}, {"measurement": "Activity", "setting": "[2]", "value": "Toxic"}, {"measurement": "MIC", "setting": "Pseudomonas aeruginosa", "value": 50, "unit": "µg/mL"}, {"measurement": "MIC", "setting": "Escherichia coli", "value": 25, "unit": "µg/mL"}]}, {"smiles": "CCCCCCCC(=O)N[C@H]1C[C@H]2C(=O)N[C@@H](C(C)C)C(=O)N[C@@H](CCCN)C(=O)N[C@@H](CC(C)C)C(=O)N[C@H](Cc3ccccc3)C(=O)N3CCC[C@H]3C(=O)N[C@@H](C(C)C)C(=O)N[C@@H](CCCN)C(=O)N[C@@H](CC(C)C)C(=O)N[C@H](Cc3ccccc3)C(=O)N2C1", "values": [{"measurement": "MIC", "setting": "Staphylococcus aureus", "value": 6.25, "unit": "µg/mL"}, {"measurement": "MIC", "setting": "Priestia megaterium", "value": 6.25, "unit": "µg/mL"}, {"measurement": "MIC", "setting": "[1]", "value": 6.25, "unit": "µg/mL"}, {"measurement": "MIC", "setting": "Bacillus subtilis", "value": 12.5, "unit": "µg/mL"}, {"measurement": "Activity", "setting": "[2]", "value": "Toxic"}, {"measurement": "MIC", "setting": "Pseudomonas aeruginosa", "value": 50, "unit": "µg/mL"}, {"measurement": "MIC", "setting": "Escherichia coli", "value": 50, "unit": "µg/mL"}]}, {"smiles": "CC(C)C[C@@H]1NC(=O)[C@H](CCCN)NC(=O)[C@H](C(C)C)NC(=O)[C@@H]2C[C@H](N)CN2C(=O)[C@@H](Cc2ccccc2)NC(=O)[C@H](CC(C)C)NC(=O)[C@H](CCCN)NC(=O)[C@H](C(C)C)NC(=O)[C@@H]2CCCN2C(=O)[C@@H](Cc2ccccc2)NC1=O", "values": [{"measurement": "MIC", "setting": "Staphylococcus aureus", "value": 12.5, "unit": "µg/mL"}, {"measurement": "MIC", "setting": "Priestia megaterium", "value": 6.25, "unit": "µg/mL"}, {"measurement": "MIC", "setting": "[1]", "value": 6.25, "unit": "µg/mL"}, {"measurement": "MIC", "setting": "Bacillus subtilis", "value": 6.25, "unit": "µg/mL"}, {"measurement": "Activity", "setting": "[2]", "value": "Toxic"}, {"measurement": "MIC", "setting": "Pseudomonas aeruginosa", "value": 50, "unit": "µg/mL"}, {"measurement": "MIC", "setting": "Escherichia coli", "value": 25, "unit": "µg/mL"}]}, {"smiles": "CC(C)C[C@@H]1NC(=O)[C@H](CCCN)NC(=O)[C@H](C(C)C)NC(=O)[C@@H]2CCCN2C(=O)[C@@H](Cc2ccccc2)NC(=O)[C@H](CC(C)C)NC(=O)[C@H](CCCN)NC(=O)[C@H](C(C)C)NC(=O)[C@@H]2CCCN2C(=O)[C@@H](Cc2ccccc2)NC1=O", "note": "[GRAMICIDIN S] (HELM PEPTIDE1{L.[dF].P.V.[Orn].L.[dF].P.V.[Orn]}$PEPTIDE1,PEPTIDE1,1:R1-10:R2$$$V2.0)", "values": [{"measurement": "MIC", "setting": "Staphylococcus aureus", "value": 3.13, "unit": "µg/mL"}, {"measurement": "MIC", "setting": "Priestia megaterium", "value": 3.13, "unit": "µg/mL"}, {"measurement": "MIC", "setting": "[1]", "value": 3.13, "unit": "µg/mL"}, {"measurement": "MIC", "setting": "Bacillus subtilis", "value": 3.13, "unit": "µg/mL"}, {"measurement": "MIC", "setting": "Pseudomonas aeruginosa", "value": 25, "unit": "µg/mL"}, {"measurement": "MIC", "setting": "Escherichia coli", "value": 25, "unit": "µg/mL"}]}]}
